Assay results reported in ChEMBL document CHEMBL4130629 (J Med Chem, 2018).

Columns and labels:
[1] = tested on: Human immunodeficiency virus 1; assay: Antiviral activity against ENV pseudotyped CCR5-tropic HIV1 […] infected in human HeLa67 cells after 3 days by luciferase reporter gene assay; format: functional, organism-based; conditions: Human immunodeficiency virus 1, HeLa67, 72 h
Method in brief: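 Single-cycle infection with env-deleted, luciferase-reporter HIV-1 pseudotyped with the JRFL (CCR5) envelope, supplied by transfection; viral titers normalized by luminescence without compound. HeLa 67 cells were infected in the presence of compounds given as 3-fold serial dilutions made from 30 mM DMSO stocks.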

MT2 = assay: Cytotoxicity against human MT2 cells assessed as decrease in cell viability after 3 days […]; format: functional; conditions: MT2, 72 h
[2] = Permeability in human Caco2 cells; format: ADME, cell-based; conditions: Caco-2, read-out: permeability
[3] = Half life in human liver microsomes; format: ADME, microsome
[4] = Metabolic stability in human liver microsomes assessed as parent compound remaining after 10 mins; format: ADME, microsome; conditions: read-out: Stability
Method in brief: (§1)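 Compound at 3 μM was incubated with human or rat liver microsomes, and the percentage of parent compound remaining was measured after 10 min.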

[5] = Metabolic stability in rat liver microsomes assessed as parent compound remaining after 10 mins; format: ADME, microsome; conditions: read-out: Stability; method in brief: as §1

Row | Compound | EC50 [1] [nM] | CC50 (MT2) [nM] | Papp [2] [×10⁻⁶ cm/s] | half-life [3] [min] | remaining at 10 min [4] [%] | remaining at 10 min [5] [%]
1 | COc1ncn(-c2ncc(OC)c3c(C(=O)C(=O)N4CCN(C(=O)c5ccccc5)CC4)c[nH]c23)n1 | 0.13 | 285000 |  |  |  | 
2 | COc1cnc(-c2ccccn2)c2[nH]cc(C(=O)C(=O)N3CCN(C(=O)c4ccccc4)CC3)c12 | 0.13 | 4000 | 13.4 | 15 |  | 
3 | COc1cnc(-c2ccncc2)c2[nH]cc(C(=O)C(=O)N3CCN(C(=O)c4ccccc4)CC3)c12 | 0.33 | 6000 |  |  |  | 
4 | CCOc1ncc(-c2ncc(OC)c3c(C(=O)C(=O)N4CCN(C(=O)c5ccccc5)CC4)c[nH]c23)s1 | 0.1 | > 300000 |  | 17 |  | 
5 | COc1cnc(-c2ccco2)c2[nH]cc(C(=O)C(=O)N3CCN(C(=O)c4ccccc4)CC3)c12 | 0.02 | 281000 to 300000 | 8.6 | 19 |  | 
6 | COc1cnc(-n2cnc(SC)n2)c2[nH]cc(C(=O)C(=O)N3CCN(C(=O)c4ccccc4)CC3)c12 | 0.03 | > 300000 | < 1.5 |  | 68 | 91
7 | COc1cnc(-c2cccnc2)c2[nH]cc(C(=O)C(=O)N3CCN(C(=O)c4ccccc4)CC3)c12 | 0.09 | 10000 | < 1.5 | 41 |  | 
8 | CCN(CC)CCNc1ncn(-c2ncc(OC)c3c(C(=O)C(=O)N4CCN(C(=O)c5ccccc5)CC4)c[nH]c23)n1 | 1.04 | > 300000 | < 1.5 |  | 87 | 100
9 | COc1cnc(-n2cnc(N)n2)c2[nH]cc(C(=O)C(=O)N3CCN(C(=O)c4ccccc4)[C@H](C)C3)c12 | 0.17 | > 300000 | < 1.5 |  | 95 | 99
10 | COc1cnc(-c2cnccn2)c2[nH]cc(C(=O)C(=O)N3CCN(C(=O)c4ccccc4)CC3)c12 | 0.04 | 3460 | 17 | 19 |  | 
11 | COc1cnc(-c2cn(C)c(=O)cn2)c2[nH]cc(C(=O)C(=O)N3CCN(C(=O)c4ccccc4)CC3)c12 | 0.26 | > 150000 |  |  |  | 
12 | CCCS(=O)(=O)c1ncn(-c2ncc(OC)c3c(C(=O)C(=O)N4CCN(C(=O)c5ccccc5)CC4)c[nH]c23)n1 | 0.78 | 207000 |  |  |  | 
13 | COc1cnc(-n2cnc(C)n2)c2[nH]cc(C(=O)C(=O)N3CCN(C(=O)c4ccccc4)[C@@H](C)C3)c12 | 0.52 | > 300000 |  |  |  | 95
14 | COc1cnc(-c2ccncn2)c2[nH]cc(C(=O)C(=O)N3CCN(C(=O)c4ccccc4)CC3)c12 | 0.11 | 285000 to 300000 | 37.8 | 15 |  | 
15 | COc1cnc(-c2cccc(C)n2)c2[nH]cc(C(=O)C(=O)N3CCN(C(=O)c4ccccc4)CC3)c12 | 0.59 | 30000 | 13.4 | 12 |  | 
16 | COc1cnc(-c2ccnnc2)c2[nH]cc(C(=O)C(=O)N3CCN(C(=O)c4ccccc4)CC3)c12 | 0.19 | 14000 | < 1.5 | 48 |  | 
17 | CCCSc1ncn(-c2ncc(OC)c3c(C(=O)C(=O)N4CCN(C(=O)c5ccccc5)CC4)c[nH]c23)n1 | 0.015 | 7000 |  |  |  | 
18 | COc1cnc(-c2ccoc2)c2[nH]cc(C(=O)C(=O)N3CCN(C(=O)c4ccccc4)CC3)c12 | 0.11 | 146000 | 4.6 | 29 |  | 
19 | COc1cnc(-n2ccc(N)n2)c2[nH]cc(C(=O)C(=O)N3CCN(C(=O)c4ccccc4)[C@H](C)C3)c12 | 0.16 | > 300000 |  |  | 92 | 91
20 | COc1cnc(-c2cncc(N)n2)c2[nH]cc(C(=O)C(=O)N3CCN(C(=O)c4ccccc4)CC3)c12 | 0.06 | 14000 | 1.5 to 2.2 | 21 |  | 
21 | COc1cnc(-n2cnc(N3CCN(C)CC3)n2)c2[nH]cc(C(=O)C(=O)N3CCN(C(=O)c4ccccc4)CC3)c12 | 0.14 | > 300000 |  |  |  | 
22 | CNc1cnc(-c2ncc(OC)c3c(C(=O)C(=O)N4CCN(C(=O)c5ccccc5)CC4)c[nH]c23)cn1 | 0.02 | > 95000 |  | 21 |  | 
23 | COc1cnc(-n2cnc(C(=O)N3CCN(C)CC3)n2)c2[nH]cc(C(=O)C(=O)N3CCN(C(=O)c4ccccc4)CC3)c12 | 6.54 | > 150000 |  |  |  | 
24 | COc1cnc(-n2cnc(C(=O)N(C)C)n2)c2[nH]cc(C(=O)C(=O)N3CCN(C(=O)c4ccccc4)CC3)c12 | 0.1 | > 300000 |  |  |  | 
25 | COc1cnc(-n2cc(C)cn2)c2[nH]cc(C(=O)C(=O)N3CCN(C(=O)c4ccccc4)CC3)c12 |  | 243000 |  |  |  | 

Row | Compound | EC50 [1] [nM] | CC50 (MT2) [nM] | Papp [2] [×10⁻⁶ cm/s] | half-life [3] [min] | remaining at 10 min [4] [%] | remaining at 10 min [5] [%]
26 | COc1cccc(-c2ncc(OC)c3c(C(=O)C(=O)N4CCN(C(=O)c5ccccc5)CC4)c[nH]c23)n1 | 0.91 | 64000 |  | 8 |  | 
27 | COc1cnc(-c2cncs2)c2[nH]cc(C(=O)C(=O)N3CCN(C(=O)c4ccccc4)CC3)c12 | 0.03 | 297000 to 300000 | 1.5 | 19 |  | 
28 | COCc1ncn(-c2ncc(OC)c3c(C(=O)C(=O)N4CCN(C(=O)c5ccccc5)CC4)c[nH]c23)n1 | 0.09 | > 300000 | < 1.5 |  | 97 | 95
29 | COc1cnc(-n2nccc2N)c2[nH]cc(C(=O)C(=O)N3CCN(C(=O)c4ccccc4)[C@H](C)C3)c12 | 0.07 | > 300000 |  |  | 68 | 85
30 | COc1cnc(-c2cccnn2)c2[nH]cc(C(=O)C(=O)N3CCN(C(=O)c4ccccc4)CC3)c12 | 0.17 | > 300000 | 2.4 | 29 |  | 
31 | COc1cnc(-c2cc[nH]n2)c2[nH]cc(C(=O)C(=O)N3CCN(C(=O)c4ccccc4)CC3)c12 | 0.26 | 3000 | < 1 | 47 |  | 
32 | CNC(=O)c1ccn(-c2ncc(OC)c3c(C(=O)C(=O)N4CCN(C(=O)c5ccccc5)CC4)c[nH]c23)n1 | 0.05 | 166000 | < 1.5 |  | 87 | 81
33 | COc1cnc(-c2ncco2)c2[nH]cc(C(=O)C(=O)N3CCN(C(=O)c4ccccc4)CC3)c12 | 0.37 | 15000 | 7.2 | 37 |  | 
34 | COc1cnc(-n2ccc(-c3ccc(-c4nn[nH]n4)cc3)n2)c2[nH]cc(C(=O)C(=O)N3CCN(C(=O)c4ccccc4)CC3)c12 | 0.03 | > 300000 |  |  |  | 
35 | COc1cnc(-c2nccs2)c2[nH]cc(C(=O)C(=O)N3CCN(C(=O)c4ccccc4)CC3)c12 | 0.02 | > 150000 | < 1.5 | 17 |  | 
36 | COc1cnc(-c2cscn2)c2[nH]cc(C(=O)C(=O)N3CCN(C(=O)c4ccccc4)CC3)c12 | 0.11 |  | 21.7 | 39 |  | 
37 | COc1cnc(-n2cncn2)c2[nH]cc(C(=O)C(=O)N3CCN(C(=O)c4ccccc4)[C@H](C)C3)c12 | 0.08 | > 300000 | 21.9 |  | 95 | 95
38 | COc1cnc(-c2ccsc2)c2[nH]cc(C(=O)C(=O)N3CCN(C(=O)c4ccccc4)CC3)c12 | 0.13 | 43000 | 3.9 | 13 |  | 
39 | COc1cnc(-c2ncccn2)c2[nH]cc(C(=O)C(=O)N3CCN(C(=O)c4ccccc4)CC3)c12 | 1.28 | > 300000 | 10.6 | 32 |  | 
40 | COc1cnc(-n2ccc(-c3cccc(-c4nn[nH]n4)c3)n2)c2[nH]cc(C(=O)C(=O)N3CCN(C(=O)c4ccccc4)CC3)c12 | 0.02 | 128000 |  |  |  | 
41 | COc1cnc(-c2cnc(N)cn2)c2[nH]cc(C(=O)C(=O)N3CCN(C(=O)c4ccccc4)CC3)c12 | 0.04 | 20000 | 3.3 | 68 |  | 
42 | COc1cnc(-n2cc(F)cn2)c2[nH]cc(C(=O)C(=O)N3CCN(C(=O)c4ccccc4)CC3)c12 | 0.03 | 75000 | 19.5 |  | 77 | 83
43 | COc1cnc(-n2ccc(CN(C)C)n2)c2[nH]cc(C(=O)C(=O)N3CCN(C(=O)c4ccccc4)[C@H](C)C3)c12 | 19.8 | > 300000 |  |  |  | 
44 | CNC(=O)c1ncn(-c2ncc(OC)c3c(C(=O)C(=O)N4CCN(C(=O)c5ccccc5)CC4)c[nH]c23)n1 | 0.1 | > 300000 |  |  |  | 
45 | COc1cnc(-c2cccs2)c2[nH]cc(C(=O)C(=O)N3CCN(C(=O)c4ccccc4)CC3)c12 | 0.12 | 36000 | 6.6 | 18 |  | 
46 | COc1cnc(-c2cccc(N)n2)c2[nH]cc(C(=O)C(=O)N3CCN(C(=O)c4ccccc4)CC3)c12 | 0.09 | 122000 | 6.6 | 13 |  | 
47 | CCc1ncc(-c2ncc(OC)c3c(C(=O)C(=O)N4CCN(C(=O)c5ccccc5)CC4)c[nH]c23)s1 | 0.03 | 120000 | 14.1 | 7 |  | 
48 | COc1cnc(-c2cnccn2)c2[nH]cc(C(=O)C(=O)N3CCN(C(=O)c4ccccn4)[C@@H](C)C3)c12 | 1.04 | 267000 to 300000 |  |  |  | 
49 | COc1cnc(-c2cnc(O)cn2)c2[nH]cc(C(=O)C(=O)N3CCN(C(=O)c4ccccc4)CC3)c12 | 0.04 | > 300000 | < 1.5 | > 100 |  | 
50 | COc1cnc(-c2cnc(N)s2)c2[nH]cc(C(=O)C(=O)N3CCN(C(=O)c4ccccc4)CC3)c12 | 0.06 | > 250000 |  | 26 |  | 
